Experimental data as given in ChEMBL document CHEMBL1135521 (J Med Chem, 2002).

Tests used:
[1] = Concentration required to cause 50% death of uninfected MT-4 cells.; assay type: ADME, cell-based, MT4; conditions: human
[2] = test system: MT4; assay: Concentration required to inhibit syncytia formation by 50% on MT-4 cells.; assay type: functional, cell-based; conditions: Homo sapiens
Procedure, shortened: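 HIV-infected MT4 cell cultures were scored by observing the virus's fusogenic effect, that is, syncytium formation. EC50 is the concentration that halves syncytium formation, and compounds were tested up to 50 µM.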

[3] = biological target: Human immunodeficiency virus type 1 protease (Human immunodeficiency virus 1, UniProt Q72874); assay: Concentration required to inhibit HIV-1 protease cleavage by 50%.
[4] = Selectivity index, expressed as the ratio of CC50 and EC50; conditions: read-out: SI
Procedure, shortened: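 Ratio of CC50 to EC50 in HIV-infected MT4 cell cultures. The antiviral EC50 comes from inhibition of virus-induced syncytium formation (the fusogenic effect), scored by observing the cultures.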

| SMILES | CC50 [1] | EC50 [2] | IC50 [3] | selectivity ratio [4] |
| --- | --- | --- | --- | --- |
| CC(C)CN(C[C@H](O)[C@@H](NC(=O)O[C@@H]1CCOC1)Sc1ccccc1)S(=O)(=O)c1ccc(N)cc1 | > 50 µM | > 50 µM | 12.5 µM |  |
| CC(C)CN(C[C@@H](O)[C@@H](NC(=O)O[C@@H]1CCOC1)Sc1ccccc1)S(=O)(=O)c1ccc(N)cc1 | > 50 µM | > 50 µM | 16.7 µM |  |
| CC(C)CN(C[C@@H](O)[C@H](NC(=O)O[C@@H]1CCOC1)Sc1ccccc1)S(=O)(=O)c1ccc(N)cc1 | > 50 µM | > 50 µM | 1.4 µM |  |
| CC(C)CN(C[C@@H](O)[C@H](Cc1ccccc1)NC(=O)O[C@H]1CCOC1)S(=O)(=O)c1ccc(N)cc1 | > 50 µM | 0.01 µM |  |  |
| CC(C)CN(C[C@H](O)[C@H](NC(=O)O[C@@H]1CCOC1)Sc1ccccc1)S(=O)(=O)c1ccc(N)cc1 | > 50 µM | > 50 µM | 11.6 µM |  |
| CC(C)CN(CC(O)C(NC(=O)O[C@H]1CCOC1)Sc1ccccc1)S(=O)(=O)c1ccc(N)cc1 (some centres not stated) | > 50 µM | 50 µM |  | > 1 |
